# Results taken from PubChem BioAssay.
# The list shows a part of the results. Unmarked numbers belong to inactive results. Activity calls are given as the source filed them.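 Rule for the calls, unless noted: active = mean inhibition above about 50% in the one-dose retest (limit read from the data); inactive = the rest.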
# Experiments:
# [1] = lowers stimulated NF-kB luciferase signal in Jurkat – cell-based, luminescence, single concentration, T-cell NF-kB inhibitor project, confirmation (AID 435020;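 active = inhibition reaching about 45% at 4 µM in either replicate, limit read from the data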;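 note: plate controls were PMA/ionomycin stimulated DMSO wells for no effect and unstimulated DMSO wells for full effect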); conditions: PMA/ionomycin-induced, 16 h, at 4 µM, active compounds read high
# [2] = biological target: Sentrin-specific protease 8 (Homo sapiens) (UniProt Q96LD8); assay: human SENP8 peptidase blockers, hit retest – biochemical, luminescence, single concentration, confirmation (AID 488912;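 active = mean inhibition across replicates above about 50%, limit read from the data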); conditions: Recombinant SENP8, Z-RLRGG-aminoluciferin luminescence, 60 min; at 12.5 µM; active compounds read high
# Chain of Sentrin-specific protease 8 (Homo sapiens) (Q96LD8 whole entry, looked up, the tested form may be a part): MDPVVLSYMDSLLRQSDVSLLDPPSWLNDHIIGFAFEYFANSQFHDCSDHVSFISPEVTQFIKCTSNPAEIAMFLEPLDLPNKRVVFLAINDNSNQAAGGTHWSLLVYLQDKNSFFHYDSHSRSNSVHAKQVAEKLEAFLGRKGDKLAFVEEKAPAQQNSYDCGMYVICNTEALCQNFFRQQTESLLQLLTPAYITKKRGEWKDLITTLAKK
# [3] = biological target: Sentrin-specific protease 6 (Homo sapiens) (UniProt Q9GZR1); assay: inhibition of human SENP6 catalytic domain – biochemical, luminescence, single concentration, confirmation (AID 488915); conditions: recombinant SENP6, Z-RLRGG-aminoluciferin luminescence; at 12.5 µM; active compounds read high
# Chain of Sentrin-specific protease 6 (Homo sapiens) (Q9GZR1 628-1112 limits assumed): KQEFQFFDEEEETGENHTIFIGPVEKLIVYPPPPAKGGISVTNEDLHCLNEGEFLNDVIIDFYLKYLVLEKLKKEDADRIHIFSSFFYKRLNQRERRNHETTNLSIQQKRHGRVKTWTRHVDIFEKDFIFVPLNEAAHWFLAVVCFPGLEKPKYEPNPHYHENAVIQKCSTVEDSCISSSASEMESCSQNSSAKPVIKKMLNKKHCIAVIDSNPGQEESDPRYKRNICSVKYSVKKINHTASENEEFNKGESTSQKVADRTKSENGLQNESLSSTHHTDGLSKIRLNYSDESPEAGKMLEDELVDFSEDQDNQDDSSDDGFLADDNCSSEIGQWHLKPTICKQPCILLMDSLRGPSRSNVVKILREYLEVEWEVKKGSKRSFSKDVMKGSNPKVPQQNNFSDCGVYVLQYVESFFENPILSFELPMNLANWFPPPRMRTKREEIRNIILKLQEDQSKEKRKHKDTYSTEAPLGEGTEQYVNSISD
# [4] = biological target: Sentrin-specific protease 7 (Homo sapiens) (UniProt Q9BQF6); assay: human SENP7 peptidase blockers, hit retest – biochemical, luminescence, single concentration, confirmation (AID 488917); conditions: recombinant SENP7, Z-RLRGG-aminoluciferin luminescence, 40 min; at 12.5 µM; active compounds read high
# Chain of Sentrin-specific protease 7 (Homo sapiens) (Q9BQF6 706-1050 limits assumed): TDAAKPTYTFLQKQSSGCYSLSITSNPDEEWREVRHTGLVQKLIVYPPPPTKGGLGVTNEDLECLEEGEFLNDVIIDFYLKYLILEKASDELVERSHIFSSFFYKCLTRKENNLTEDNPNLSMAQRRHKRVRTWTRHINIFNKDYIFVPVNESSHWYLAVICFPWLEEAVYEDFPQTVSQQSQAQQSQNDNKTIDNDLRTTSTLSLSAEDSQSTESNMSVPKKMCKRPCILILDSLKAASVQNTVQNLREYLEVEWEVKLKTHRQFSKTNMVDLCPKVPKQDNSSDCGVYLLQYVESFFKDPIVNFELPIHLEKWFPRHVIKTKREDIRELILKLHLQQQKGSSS
# Caspase-3 (Homo sapiens) = Caspase-3 (Homo sapiens) (UniProt P42574); assay: human caspase-3 activity blockade, out-of-family – biochemical, single concentration, selectivity assay for SENP inhibitor project, confirmation (AID 488918;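 active = mean inhibition above about 50%, limit read from the data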;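 note: plate controls were enzyme with DMSO for no effect and wells without caspase-3 for full effect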); conditions: purified caspase-3, Z-DEVD-aminoluciferin luminescence, 60 min; at 12.5 µM; active compounds read high
# Chain of Caspase-3 (Homo sapiens) (P42574 28-227 limits assumed): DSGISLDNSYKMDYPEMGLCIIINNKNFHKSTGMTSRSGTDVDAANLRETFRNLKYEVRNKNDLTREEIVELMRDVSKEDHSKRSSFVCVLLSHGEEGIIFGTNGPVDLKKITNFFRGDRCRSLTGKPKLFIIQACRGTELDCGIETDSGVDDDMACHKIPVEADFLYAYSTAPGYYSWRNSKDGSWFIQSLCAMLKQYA
# [5] = Ultra-Glo luciferase signal interference – biochemical, single concentration, SENP8 reaction pre-completed, artefact control for SENP inhibitor project, confirmation (AID 488919;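 active = mean inhibition above about 50% when retested at one dose, limit read from the data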;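 note: plate controls were DMSO wells with completed reaction for no effect and substrate without enzyme for full effect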); conditions: Pre-incubated SENP8/Z-RLRGG-aminoluciferin, luciferase luminescence interference; at 12.5 µM; active compounds read high
# [6] = PERK-eIF2a-CHOP pathway stimulators, retested – cell-based, CHO-CHOP luciferase reporter, single concentration, confirmation (AID 463112; in the data active = activation above about 33%;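 note: 0% = DMSO wells and 100% = tunicamycin 10 µg/mL wells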); conditions: CHO-CHOP cells, CHOP-luciferase reporter luminescence; at 10 µM; active compounds read high; percent of tunicamycin response, DMSO as zero
# How it was run: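 Signal: Steady-Glo luciferase luminescence; Test system: CHO-CHOP luciferase reporter cell line; Control set: tunicamycin (high) and DMSO (low) controls; Compound: one concentration, 10 µM, in 0.5% DMSO; Schedule: 6 h compound exposure at 37 °C after overnight seeding.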
# [7] = HIF-2a driven luciferase blockers, single dose – luminescence, 786-0 RCC cells, confirmation (AID 651580;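 active = mean inhibition across four replicates of at least 40 percent at the single tested concentration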); conditions: HIF-2a luciferase reporter luminescence, overnight, at 18.8 µM, active compounds read high
# [8] = HIF-1a luciferase reporter signal reduction – MiaPaCa-2 cells, single concentration, counter-screen for HIF-2a inhibitor project, confirmation (AID 651589;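 active = mean inhibition of the reporter signal across four replicates at the single tested dose of 50% or more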); conditions: MiaPaCa-2 HIF-1a luciferase reporter, desferoxamine, overnight; at 18.8 µM; active compounds read high
structure (smiles),measurement,setting,value
Clc1ccc2nc(CSc3ccccc3)cn2c1,inhibition,[1],-58.5%
same,inhibition,[2],53.7% (active)
same,inhibition,[3],55.6% (active)
same,inhibition,[4],86.6% (active)
same,inhibition,Caspase-3 (Homo sapiens),68.9% (active)
same,inhibition,[5],70.8% (active)
CCOc1ccc2[nH]c3nc(SCC(=O)NC4CCCC4)nnc3c2c1,inhibition,[1],14.2%
CCC(=O)Nc1ccc2nn(-c3ccc(F)cc3)nc2c1,inhibition,[1],-119%
same,inhibition,[2],18.1%
same,inhibition,[3],38.2%
same,inhibition,[4],46.4%
same,inhibition,Caspase-3 (Homo sapiens),32.5%
same,inhibition,[5],3.4%
N=c1c2c(-c3ccccc3)c(-c3ccccc3)n(Cc3ccccc3)c2ncn1CCCO,inhibition,[1],24.1%
CCn1c(/C=C/c2ccc([N+](=O)[O-])o2)nc2ccccc2c1=O,inhibition,[1],23.7%
same,activation,[6],14.3%
same,inhibition,[7],-36.9%
same,inhibition,[8],105% (active)
COc1ccc(Nc2nc(-c3ccccc3)cs2)cc1,inhibition,[1],-140%
same,inhibition,[2],49.3%
same,inhibition,[3],89.6% (active)
same,inhibition,[4],100% (active)
same,inhibition,Caspase-3 (Homo sapiens),83.7% (active)
same,inhibition,[5],53.8% (active)
CCCOc1ccc(C(=O)NCCc2ccccc2)cc1,inhibition,[1],-82%
same,inhibition,[2],13.2%
same,inhibition,[3],62% (active)
same,inhibition,[4],88.3% (active)
same,inhibition,Caspase-3 (Homo sapiens),78% (active)
same,inhibition,[5],-5.4%
CCOc1cc(C(=O)N2CCc3cc(OC)c(OC)cc3C2)ccc1OC(F)F,inhibition,[1],57.9% (active)
O=C(Nc1ccccc1)Nc1nc2ccccc2s1,inhibition,[1],-117%
same,inhibition,[2],17.8%
same,inhibition,[3],29%
same,inhibition,[4],25.6%
same,inhibition,Caspase-3 (Homo sapiens),44.9%
same,inhibition,[5],22.6%
Cc1ccc(O)c(NC(=O)c2cc(-c3ccco3)on2)c1,inhibition,[1],52.2% (active)
same,inhibition,[2],30.6%
same,inhibition,[3],36.5%
same,inhibition,[4],81.1% (active)
same,inhibition,Caspase-3 (Homo sapiens),44.4%
same,inhibition,[5],14.4%
